In one assay the test system is K562. Briefly: Antiproliferative activity against human K562 cell line. The format is functional, cell-based.
Another assay concerns SF-268. Briefly: Antiproliferative activity against SF268 cells by XTT assay after 48 hrs. The assay is classed as functional, cell-based. The settings on record: Homo sapiens, SF-268, 48 h. An outline of the steps: (§1)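 Tumour cell lines were seeded at 1 × 10^3 to 8 × 10^4 cells/well for logarithmic growth and exposed to a concentration series for 48 h. Proliferation was read as cellular metabolic activity by XTT. IC50 came from dose-response curves by nonlinear regression, with at least two replicates.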

The test system of the next assay is SK-OV-3. Briefly: Antiproliferative activity against SKOV3 cells by XTT assay after 48 hrs. The assay is classed as functional, cell-based. The settings on record: Homo sapiens, SK-OV-3, 48 h. In a few lines: as §1
A further assay deals with Tubulin (Sus scrofa, UniProt P02554+P02550). The assay is described as follows: Inhibition of tubulin polymerization in porcine brain.
Assay [1] deals with RKO. The assay is described as follows: Antiproliferative activity against RKO cells by XTT assay after 48 hrs. To be noted: Homo sapiens. The assay is classed as functional, cell-based. An outline of the steps:
(§2)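 RKO colon adenocarcinoma cells carry an ecdysone-inducible p27kip1 vector. On day 1 they were plated with 3 µM ponasterone A (induced, 2 × 10^4 cells/well) or without it (not induced, 6 × 10^3 cells/well) and held 24 h at 37 °C. Compound or DMSO control was then added for 48 h at 37 °C, followed by a standard XTT read-out.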
(In general: Tetrazolium assays rely on reduction of a dye to a coloured formazan, in cell work by metabolically active cells.)

Assay [2] relates to RKO. The assay is described as follows: Antiproliferative activity against RKO cells with ectopic-induced p27kip1-expression by XTT assay after 48 hrs. The assay is classed as functional, cell-based. To be noted: Homo sapiens. In a few lines: as §2
Assay [3] can be described thus: Antiproliferative activity against KB/HeLa cells by XTT assay after 48 hrs. The assay is classed as functional, cell-based. The settings on record: Homo sapiens. In a few lines: as §1
The next assay has as its system NCI-H460. The assay is described as follows: Antiproliferative activity against NCI-H460 cells by XTT assay after 48 hrs. The assay is classed as functional, cell-based. The settings on record: Homo sapiens, NCI-H460, 48 h. In a few lines:
as §1

Assay [4] can be described thus: Cell cycle arrest in KB/HeLa cells by accumulation at G2/M phase. The format is functional, cell-based. The settings on record: Homo sapiens. An outline of the steps: (§3)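 Subconfluent KB/HeLa cells were treated with a concentration series for 24 h at 37 °C, then detached and fixed in 70% ethanol. DNA was stained with propidium iodide alongside RNase digestion and measured by flow cytometry. Phase fractions came from cell-cycle modelling software, and IC50 from nonlinear regression.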

Assay [5] in a line: Cell cycle arrest in KB/HeLa cells by accumulation at S phase at 100 nM. The assay is classed as functional, cell-based. To be noted: Homo sapiens. An outline of the steps:
as §3

Assay [6] can be described thus: Cell cycle arrest in KB/HeLa cells by accumulation at G2/M phase at 10 nM. The settings on record: Homo sapiens. The format is functional, cell-based. An outline of the steps: as §3
Assay [7] is described as follows: Cell cycle arrest in KB/HeLa cells by accumulation at G1 phase at 100 nM. The assay is classed as functional, cell-based. The settings on record: Homo sapiens. An outline of the steps: as §3
A short description of assay [8]: Cell cycle arrest in KB/HeLa cells by accumulation at S phase at 0.3 nM. To be noted: Homo sapiens. The format is functional, cell-based. An outline of the steps:
as §3

Assay [9] can be described thus: Cell cycle arrest in KB/HeLa cells by accumulation at G2/M phase at 0.3 nM. The format is functional, cell-based. To be noted: Homo sapiens. An outline of the steps:
as §3

A short description of assay [10]: Cell cycle arrest in KB/HeLa cells by accumulation at G2/M phase at 316 nM. The format is functional, cell-based. The settings on record: Homo sapiens. In a few lines:
as §3

Assay [11] can be described thus: Cell cycle arrest in KB/HeLa cells by accumulation at S phase at 1 nM. The assay is classed as functional, cell-based. The settings on record: Homo sapiens. In a few lines:
as §3

Assay [12] is described as follows: Cell cycle arrest in KB/HeLa cells by accumulation at S phase at 31.6 nM. The assay is classed as functional, cell-based. To be noted: Homo sapiens. In a few lines: as §3
Assay [13] is described as follows: Cell cycle arrest in KB/HeLa cells by accumulation at G1 phase at 3.16 nM. The format is functional, cell-based. The settings on record: Homo sapiens. In a few lines:
as §3

A short description of assay [14]: Cell cycle arrest in KB/HeLa cells by accumulation at G1 phase at 316 nM. The assay is classed as functional, cell-based. The settings on record: Homo sapiens. In a few lines: as §3
Assay [15] in a line: Cell cycle arrest in KB/HeLa cells by accumulation at S phase at 10 nM. The format is functional, cell-based. The settings on record: Homo sapiens. An outline of the steps: as §3
Assay [16] can be described thus: Cell cycle arrest in KB/HeLa cells by accumulation at G2/M phase at 31.6 nM. The assay is classed as functional, cell-based. To be noted: Homo sapiens. In a few lines: as §3
Assay [17] in a line: Cell cycle arrest in KB/HeLa cells by accumulation at G2/M phase at 100 nM. The assay is classed as functional, cell-based. The settings on record: Homo sapiens. In a few lines:
as §3

A short description of assay [18]: Cell cycle arrest in KB/HeLa cells by accumulation at G1 phase at 0.3 nM. The settings on record: Homo sapiens. The assay is classed as functional, cell-based. In a few lines:
as §3

The nature of assay [19]: Cell cycle arrest in KB/HeLa cells by accumulation at G2/M phase at 1 nM. The format is functional, cell-based. The settings on record: Homo sapiens. An outline of the steps: as §3
Assay [20] in a line: Cell cycle arrest in KB/HeLa cells by accumulation at S phase at 316 nM. The format is functional, cell-based. The settings on record: Homo sapiens. An outline of the steps:
as §3

A short description of assay [21]: Cell cycle arrest in KB/HeLa cells by accumulation at G1 phase at 1 nM. The assay is classed as functional, cell-based. The settings on record: Homo sapiens. An outline of the steps:
as §3

Assay [22] is described as follows: Cell cycle arrest in KB/HeLa cells by accumulation at G1 phase at 31.6 nM. The settings on record: Homo sapiens. The assay is classed as functional, cell-based. An outline of the steps:
as §3

Assay [23] in a line: Cell cycle arrest in KB/HeLa cells by accumulation at S phase at 3.16 nM. The settings on record: Homo sapiens. The format is functional, cell-based. An outline of the steps:
as §3

A short description of assay [24]: Cell cycle arrest in KB/HeLa cells by accumulation at G1 phase at 10 nM. The settings on record: Homo sapiens. The assay is classed as functional, cell-based. An outline of the steps: as §3
A further assay relates to L1210. Briefly: Antiproliferative activity against L1210 VCR cells by XTT assay after 48 hrs. The format is functional, cell-based. The settings on record: Mus musculus, L1210, 48 h. An outline of the steps: as §1
Another assay is described as follows: cells. To be noted: Rattus norvegicus, LT12, 48 h.
The next assay relates to MDR. The assay is described as follows: Antiproliferative activity against LT12 MDR cells by XTT assay after 48 hrs. The settings on record: Rattus norvegicus. The assay is classed as functional, cell-based. An outline of the steps: as §1
Assay [25] deals with P388. Briefly: Antiproliferative activity against P388 ADR cells by XTT assay after 48 hrs. The format is functional, cell-based. The settings on record: Mus musculus, P388, 48 h. An outline of the steps:
as §1

Assay [26] has as its system P388. The assay is described as follows: Antiproliferative activity against P388 cells by XTT assay after 48 hrs. The assay is classed as functional, cell-based. To be noted: Mus musculus, P388, 48 h. An outline of the steps: as §1

SMILES strings stand for the structures.

As to `COc1ccc(CCC(=O)Oc2c3ccccc3cc3sccc23)cc1`, the IC50 in the assay on K562 was > 90000 nM.

For `COc1ccc(COc2c3ccccc3cc3sccc23)cc1`, the IC50 with SF-268 is 430 nM; in the assay on SK-OV-3, 270 nM; against Tubulin it was 1520 nM; in the assay on RKO [1] it was 280 nM; with RKO [2], > 9000 nM; with K562, 250 nM. Besides, the IC50 in [3] stood at 470 nM; in the assay with NCI-H460 it was 980 nM.

For `O=C1c2ccccc2/C(=C/c2cc(Br)c(O)c(Br)c2)c2sccc21`, 6690 nM corresponded to half-maximal inhibition in the assay on K562 (IC50).

On to `COc1cc2c(c(OC)c1OC)-c1ccc(OC)c(=O)cc1[C@@H](NC(C)=O)CC2` [COLCHICINE], for which, in [4], the 50% effective concentration (EC50) turned out to be 14 nM. The Activity in assay [5] turned out to be 5.1%; in assay [6] it was 32.1%; in assay [7], 0.3%; in assay [8], 26.6%; in assay [9] it was 10.1%; in assay [10], 94.5%. The Activity in assay [11] was 25.4%; in [12] it was 11.9%; in assay [13], 64.3%; in assay [14], 0.3%; in assay [15], 35.7%; in assay [16], 87.6%. The Activity worked out at 94.7% in assay [17]; 63.3% in [18]; 10% in [19]; 5.2% in [20]; 64.7% in assay [21]; 0.5% in assay [22]. Further, the Activity in assay [23] was 25.1%; in assay [24], 32.2%. Further, the figures for the IC50 (in the assay with RKO [2]; in [3]) were > 10000 nM and 30 nM, respectively.

As for `CC[C@]1(O)C[C@@H]2CN(CCc3c([nH]c4ccccc34)[C@@](C(=O)OC)(c3cc4c(cc3OC)N(C)[C@H]3[C@@](O)(C(N)=O)[C@H](O)[C@]5(CC)C=CCN6CC[C@]43[C@@H]65)C2)C1` [VINDESINE], the IC50 was > 5000 nM in the assay on L1210; 1 nM in the assay “cells”; 260 nM in the assay on MDR; 1100 nM with P388 [25]; 10 nM in the assay on P388 [26].

With `COc1cc(/C=C2/c3ccccc3C(=O)c3ccsc32)ccc1O`, the IC50 was 880 nM at Tubulin and 100 nM in the assay on K562.

Molecule `O=[N+]([O-])c1ccc(COc2c3ccccc3cc3sccc23)cc1` displayed an IC50 with K562 of 3130 nM.

Consider `COc1ccc(/C=C2/c3ccccc3C(=O)c3ccsc32)c(O)c1`, for which the IC50 on Tubulin was determined as 770 nM; in the assay with K562, 230 nM.

For the molecule `COc1cc(COc2c3ccccc3cc3sccc23)cc(OC)c1OC`, the IC50 was > 10000 nM against Tubulin and 8950 nM with K562.

For `O=C1c2ccccc2Cc2sccc21`, half-maximal inhibition in the assay with K562 (IC50) required 7000 nM.

For the molecule `COc1ccc2[nH]cc(/C=C3/c4ccccc4C(=O)c4ccsc43)c2c1`, the half-inhibitory concentration (IC50) in the assay with K562 stood at 240 nM.

In the case of `O=C1c2ccccc2/C(=C/c2ccccc2)c2sccc21`, the IC50 on Tubulin was determined as 6200 nM; with K562, 330 nM.

With `O=C1c2ccccc2/C(=C/c2ccc([N+](=O)[O-])cc2)c2sccc21`, the values for the IC50 on Tubulin and in the assay on K562 were > 10000 nM and 720 nM, respectively.

On to `COc1ccc(CCOc2c3ccccc3cc3sccc23)cc1`, for which the IC50 at Tubulin is > 10000 nM; with K562, 5300 nM.

On to `O=C1c2ccccc2/C(=C/c2cc(Cl)cc(Cl)c2)c2sccc21`, for which the IC50 in the assay with K562 is 420 nM.

A word on the IC50: it is the point on the concentration scale where inhibition reaches its midpoint. Lower therefore signals greater potency. A word on the EC50: it is the concentration that produces a half-maximal response. A higher EC50 goes with weaker potency.
